In one series the test system is MEIS1 promoter. As to the kind of experiment: ChIP: MLL occupancy at MEIS1. It counts as cell-based. The conditions noted are these: HA-tagged full-length MLL, 293T cells. In a few lines:
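293T cells were transfected with HA-tagged full-length MLL, wild type or point mutant, for two days. ChIP was then run with the indicated antibodies. Quantitative PCR was done on ChIP-bound and input DNA at the MEIS1 promoter, with a MEIS1 3' genomic region for comparison.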

The subject of series [1] is histone H3 tail (H3K4me3). It counts as binding. The settings on record: mutant PHD3; pull-down, microarray and NMR. In a few lines:
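GST-fused MLL PHD3 (residues 1565-1627), wild type or mutant, was expressed in E. coli BL21(DE3) pLysS and purified on glutathione resin. It was incubated with C-terminally biotinylated histone H3 tail peptides (residues 1-21) on streptavidin beads in 50 mM Tris pH 7.5, 150 mM NaCl, 0.05% NP-40. Beads were washed five times, and bound protein was detected by anti-GST western blot. GST-PHD3 without peptide served as control.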

For another series, the system named is H3K4me3 peptide. As to the kind of experiment: NMR titration of PHD3 mutants with H3K4me3 peptide. The format is binding. The settings on record: data not shown; for H3K4me3 binding of mutant (1H,15N HSQC): 0.2 mM 15N-labeled mutant PHD3, H3K4me3 12-mer peptide; for changes in 1H,15N HSQC spectra induced by H3K4me3 peptide: 0.2 mM 15N-labeled mutant PHD3. In a few lines: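 PHD3 finger (residues 1565-1627, wild type or mutant) was expressed as a GST fusion in E. coli BL21(DE3) pLysS grown in 15NH4Cl minimal medium. It was affinity-purified, GST-cleaved, size-exclusion purified and held in 25 mM d11-Tris pH 6.8, 150 mM KCl, 10 mM deuterated DTT and 7% 2H2O. 12-mer histone tail peptides were added stepwise to 0.2 mM protein, and normalized chemical shift changes were tracked in 1H,15N HSQC spectra.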

A short description of series [2]: MLL protein levels by western blot. The format is cell-based. The conditions noted are these: 293T cells, Fig. 3B.

Positions count from the first letter of the chain named. Numbers in names are those of the source.

B1: F1568A: MLL PHD3 point mutant (GST-PHD3 in vitro; engineered into full-length MLL in cells) (protein)
chain: KGNACPLCDKCYDDDDYESKMMQCGKCDRWVHSKCENLSDEMYEILSNLPESVAYTCVNCTER
modifications: left off: GST, end not stated, kept
For B1, the “MEIS1 occupancy” value with MEIS1 promoter is “also occupied the MEIS1 promoter”.

B2: D1592A: MLL PHD3 point mutant, acidic residue replaced with Ala (PHD3 in vitro; full-length MLL in cells) (protein)
chain: B1 chain with A4F, D28A
modifications: left off: GST, end not stated, kept
Take B2: in the series on MEIS1 promoter, the “MEIS1 occupancy” value is “also occupied the MEIS1 promoter”.

B3: Y1576A: MLL PHD3 finger point mutant, tested in vitro only (protein)
chain: B1 chain with A4F, Y12A
modifications: left off: GST, end not stated, kept
Take B3: in series [1], the “ability to recognize H3K4me3” value is given as “more severely compromised”. Besides, in the series on H3K4me3 peptide, the “H3K4me3 binding of mutant (1H,15N HSQC)” value is “binding was essentially abolished” and the “changes in 1H,15N HSQC spectra induced by H3K4me3 peptide” value was “small to negligible changes”.

B4: W1594A: "loss-of-structure" MLL PHD3 point mutant (PHD3 in vitro; full-length MLL in cells) (protein)
chain: B1 chain with A4F, W30A
modifications: left off: GST, end not stated, kept
As for B4, the “ability to recognize H3K4me3” value in series [1] was “more severely compromised”. Also, in series [2], the “protein stability in vivo” value is given as “reduced stability in vivo”.

B5: M1585A: "loss-of-function" MLL PHD3 point mutant (PHD3 in vitro; full-length MLL in cells) (protein)
chain: B1 chain with A4F, M21A
modifications: left off: GST, end not stated, kept
For B5, in the series on MEIS1 promoter, the “MEIS1 occupancy” value was “also occupied the MEIS1 promoter”. Also, in series [1], the “ability to recognize H3K4me3” value is “more severely compromised”. For the same molecule, in the series on H3K4me3 peptide, the “H3K4me3 binding of mutant (1H,15N HSQC)” value is listed as “binding was essentially abolished” and the “changes in 1H,15N HSQC spectra induced by H3K4me3 peptide” value was “small to negligible changes”.

Source of the values: PMC2886590 (Journal of molecular biology, 2010).
